# Reference: ChEMBL document CHEMBL2417395, “Synthesis and biological evaluation of novobiocin analogues as potential heat shock protein 90 inhibitors” (Bioorg Med Chem, 2013)
# Calls of active or inactive are those of the source. The rule behind the calls is not given here.
# Legend:
# [1] = system: SK-BR-3; assay: Cell cycle arrest in human SKBR3 cells assessed as accumulation at subG1 phase after 48 hrs by flow cytometric analysis; type: functional, cell-based
# [2] = system: SK-BR-3; assay: Cell cycle arrest in human SKBR3 cells assessed as accumulation at subG1 phase at 12.5 to 25 uM by flow cytometric analysis; type: functional, cell-based; conditions: TDE = time-dependent effect
# [3] = system: SK-BR-3; assay: Cell cycle arrest in human SKBR3 cells assessed as accumulation at subG1 phase at 12.5 uM after 48 hrs by flow cytometric analysis (reference value: 7 +/- 1%); type: functional
# [4] = system: SK-BR-3; assay: Cell cycle arrest in human SKBR3 cells assessed as accumulation at subG1 phase at 25 uM after 48 hrs by flow cytometric analysis (reference value: 7 +/- 1%); type: functional
# [5] = system: SK-BR-3; assay: Cell cycle arrest in human SKBR3 cells assessed as accumulation at G2/M phase at 12.5 uM after 48 hrs by flow cytometric analysis (reference value: 21 +/- 1%); type: functional
# [6] = system: SK-BR-3; assay: Cell cycle arrest in human SKBR3 cells assessed as accumulation at G2/M phase at 25 uM after 48 hrs by flow cytometric analysis (reference value: 21 +/- 1%); type: functional
# [7] = system: SK-BR-3; assay: Cell cycle arrest in human SKBR3 cells assessed as accumulation at S phase at 12.5 uM after 48 hrs by flow cytometric analysis (reference value: 19 +/- 6%); type: functional
# [8] = system: SK-BR-3; assay: Cell cycle arrest in human SKBR3 cells assessed as accumulation at S phase at 25 uM after 48 hrs by flow cytometric analysis (reference value: 19 +/- 6%); type: functional
# [9] = system: SK-BR-3; assay: Cell cycle arrest in human SKBR3 cells assessed as accumulation at G0/G1 phase at 12.5 uM after 48 hrs by flow cytometric analysis (reference value: 54 +/- 2%); type: functional
# [10] = system: SK-BR-3; assay: Cell cycle arrest in human SKBR3 cells assessed as accumulation at G0/G1 phase at 25 uM after 48 hrs by flow cytometric analysis (reference value: 54 +/- 2%); type: functional
# [11] = species on record: Oryctolagus cuniculus; assay: Inhibition of HSP90 in rabbit reticulocyte lysate assessed as inhibition of heat-denatured luciferase refolding after 30 mins by luminescence plate reader analysis
# How it was run: (§1)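 Rabbit reticulocyte lysate with ATP regeneration (10 mM phosphocreatine, 1 mM ATP, 17.5 IU creatine kinase) preincubated with compound 20 min on ice; firefly luciferase (100 nM) heat-denatured 40 °C 8 min, diluted 10-fold into lysate; 28 °C, triplicate aliquots luminescence-read at 0, 15, 30, 60 min; mean RLU or % of DMSO.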
# [12] = species on record: Oryctolagus cuniculus; assay: Inhibition of HSP90 in rabbit reticulocyte lysate assessed as inhibition of heat-denatured luciferase refolding at 100 uM by luminescence plate reader analysis; conditions: TDE = time-dependent effect; how it was run: as §1
# [13] = species on record: Mus musculus; assay: Inhibition of HSP90 in mouse 3T3-Y9-B12 cells assessed as activation of HSF1 at 0.78 to 25 uM after overnight incubation by GFP reporter gene assay relative to control; type: cell-based
# How it was run: (§2)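 3T3-Y9-B12 mouse fibroblasts carrying a GFP gene under a minimal heat-shock element; near-confluent monolayers given serial dilutions in triplicate wells overnight, DMSO ≤0.25% vehicle, GA 0.5 µM positive control; after PBS wash, fluorescence at 485/525 nm, normalized to DMSO.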
# [14] = system: MCF7; assay: Cytotoxicity against ER-positive human MCF7 cells expressing low level of HER2 after 3 days by MTT assay; type: functional, cell-based; conditions: MCF7, 72 h
# How it was run: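 MCF-7 seeded 2,000 cells/well, serial dilutions added after 24 h, 72 h exposure; MTT at 500 µg/mL final, 3 h at 37 °C, formazan dissolved in DMSO, absorbance 570 nm minus 650 nm background. Triplicates, at least two experiments; IC50 = concentration cutting viable signal by 50% of DMSO control.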
# [15] = molecular target: T1, Heat shock protein HSP90 (Homo sapiens, UniProt P07900+P08238); assay: Inhibition of HSP90 in human SKBR3 cells assessed as aggregation of intracellular HER2 at 25 uM after 18 hrs by DAPI staining-based immunofluorescence microscopic analysis; type: cell-based; conditions: SK-BR-3
# How it was run: (§3)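 SKBR3 in chamber slides adhered overnight, treated 18 h, fixed 4% paraformaldehyde, permeabilized 1% Triton X-100, goat-serum block; anti-HER2 (20 µg/mL) then Alexa Fluor 488 secondary (2 µg/mL) on ice, DAPI nuclear counterstain; imaged at 160× with identical exposures. GA 0.5 µM positive control.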
# [16] = system: MCF7; assay: Induction of HSP70 in human MCF7 cells by Western blot analysis; type: cell-based
# How it was run: (§4)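 MCF-7 cells at 70% confluence treated 18 h; floating plus trypsinized cells pooled, lysed in NP-40 buffer (pH 7.4) with protease/phosphatase inhibitors; 20 µg protein on 7.5% SDS-PAGE, nitrocellulose, milk block; probed for HER2 (2.0 µg/mL monoclonal) or HSP72, alkaline-phosphatase secondary, NBT/BCIP development; Ponceau S loading check.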
# [17] = molecular target: T1, Heat shock protein HSP90; assay: Inhibition of HSP90 in human MCF7 cells assessed as depletion of total HER2 protein level at 12.5 to 25 uM after 18 hrs by Western blot analysis; type: cell-based; how it was run: as §4
# [18] = molecular target: T1, Heat shock protein HSP90; assay: Inhibition of HSP90 in human MCF7 cells assessed as depletion of total HER2 protein level at 50 uM after 18 hrs by Western blot analysis relative to control; type: cell-based; how it was run: as §4
# [19] = system: SK-BR-3; assay: Cytotoxicity against human SKBR3 cells assessed as growth inhibition at 100 uM after 18 hrs by capillary-based flow cytometric analysis; type: functional, cell-based
# How it was run: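 Short-term viability: SKBR3 cells exposed overnight under the same conditions as the surface-HER2 screen, then stained with a DNA-staining viability reagent; viable cell number counted by capillary flow cytometry.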
# [20] = molecular target: T1, Heat shock protein HSP90; assay: Inhibition of HSP90 in human SKBR3 cells assessed as depletion of cell surface HER2 protein level at 100 uM after 18 hrs by immunofluorescence-based flow cytometric analysis relative to control; conditions: SK-BR-3
# How it was run: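 SKBR3 cells treated 18 h at 100 µM (controls: DMSO, GA 0.5 µM, NB 500 µM), trypsinized, blocked in goat serum/PBA (pH 7.6) on ice, anti-HER2 20 µg/mL 30 min then Alexa 488 secondary 2 µg/mL 20 min on ice; mean fluorescence intensity by flow cytometry, isotype antibody control.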
# [21] = system: SK-BR-3; assay: Cytotoxicity against ER-negative human SKBR3 cells expressing high level of HER2 after 3 days by MTT assay; type: functional, cell-based; conditions: SK-BR-3, 72 h
# How it was run: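 SKBR3 cells in RPMI 1640 with 10% FBS exposed to serial dilutions for 3 days; MTT dye-reduction read-out of relative viable cell number. IC50 taken as concentration giving 50% reduction versus DMSO-treated cells.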
# [22] = molecular target: T1, Heat shock protein HSP90; assay: Inhibition of HSP90 in human MCF7 cells assessed as depletion of cell surface HER2 protein level after 18 hrs by flow cytometry
# [23] = system: SK-BR-3; assay: Cell cycle arrest in human SKBR3 cells assessed as accumulation at subG1 phase at 1000 uM after 48 hrs by flow cytometric analysis (reference value: 7 +/- 1%); type: functional
# [24] = system: SK-BR-3; assay: Cell cycle arrest in human SKBR3 cells assessed as accumulation at G2/M phase at 1000 uM after 48 hrs by flow cytometric analysis (reference value: 21 +/- 1%); type: functional
# [25] = species on record: Oryctolagus cuniculus; assay: Inhibition of HSP90 in rabbit reticulocyte lysate assessed as inhibition of heat-denatured luciferase refolding at 500 uM by luminescence plate reader analysis; conditions: TDE = time-dependent effect; how it was run: as §1
# [26] = species on record: Mus musculus; assay: Inhibition of HSP90 in mouse 3T3-Y9-B12 cells assessed as activation of HSF1 at 1000 uM after overnight incubation by GFP reporter gene assay relative to control; type: cell-based; how it was run: as §2
# [27] = molecular target: T1, Heat shock protein HSP90; assay: Inhibition of HSP90 in human SKBR3 cells assessed as aggregation of intracellular HER2 at 1000 uM after 18 hrs by DAPI staining-based immunofluorescence microscopic analysis; type: cell-based; conditions: SK-BR-3; how it was run: as §3
# [28] = system: SK-BR-3; assay: Cell cycle arrest in human SKBR3 cells assessed as accumulation at S phase at 1000 uM after 48 hrs by flow cytometric analysis (reference value: 19 +/- 6%); type: functional
# [29] = system: SK-BR-3; assay: Cell cycle arrest in human SKBR3 cells assessed as accumulation at G0/G1 phase at 1000 uM after 48 hrs by flow cytometric analysis (reference value: 54 +/- 2%); type: functional
# [30] = system: SK-BR-3; assay: Cell cycle arrest in human SKBR3 cells assessed as accumulation at subG1 phase at 0.5 uM after 48 hrs by flow cytometric analysis (reference value: 7 +/- 1%); type: functional
# [31] = system: SK-BR-3; assay: Cell cycle arrest in human SKBR3 cells assessed as accumulation at G2/M phase at 0.5 uM after 48 hrs by flow cytometric analysis (reference value: 21 +/- 1%); type: functional
# [32] = system: SK-BR-3; assay: Cell cycle arrest in human SKBR3 cells assessed as accumulation at S phase at 0.5 uM after 48 hrs by flow cytometric analysis (reference value: 19 +/- 6%); type: functional
# [33] = species on record: Oryctolagus cuniculus; assay: Inhibition of HSP90 in rabbit reticulocyte lysate assessed as inhibition of heat-denatured luciferase refolding at 0.5 uM by luminescence plate reader analysis; conditions: TDE = time-dependent effect; how it was run: as §1
# [34] = system: SK-BR-3; assay: Cell cycle arrest in human SKBR3 cells assessed as accumulation at G0/G1 phase at 0.5 uM after 48 hrs by flow cytometric analysis (reference value: 54 +/- 2%); type: functional
structure (smiles),measurement,setting,value
CO[C@@H]1[C@@H](OC(N)=O)[C@@H](O)[C@H](Oc2ccc3cc(NC(=O)c4cc5ccccc5[nH]4)c(=O)oc3c2C)OC1(C)C,Activity,[1],Dose-dependent effect
same,Activity,[2],tde
same,Activity,[3],8%
same,Activity,[4],29%
same,Activity,[5],18%
same,Activity,[6],10%
same,Activity,[7],17%
same,Activity,[8],10%
same,Activity,[9],58%
same,Activity,[10],56%
same,inhibition,[11],Dose-dependent effect
same,inhibition,[12],tde
same,fold change (FC),[13],< 2
same,IC50,[14],6 µM
same,inhibition,[15],Active
same,Activity,[16],Active
same,inhibition,[17],Active
same,inhibition,[18],50%
same,growth inhibition (GI),[19],Active
same,inhibition,[20],40%
same,IC50,[21],10 µM
same,EC50,[22],20 µM
COc1ccc(C(=O)Nc2c(OC)c3ccc(O[C@@H]4OC(C)(C)[C@H](OC)[C@@H](OC(N)=O)[C@H]4O)c(C)c3oc2=O)cc1CC=C(C)C,IC50,[14],18 µM
same,inhibition,[18],50%
same,growth inhibition (GI),[19],Active
same,inhibition,[20],40%
same,IC50,[21],19 µM
same,EC50,[22],38 µM
CO[C@@H]1[C@@H](OC(=O)c2ccc(C)[nH]2)[C@@H](O)[C@H](Oc2ccc3c(O)c(NC(=O)c4cc5ccccc5[nH]4)c(=O)oc3c2C)OC1(C)C,growth inhibition (GI),[19],Active
same,inhibition,[20],40%
same,EC50,[22],> 50 µM
CO[C@@H]1[C@@H](OC(N)=O)[C@@H](O)[C@H](Oc2ccc3c(O)c(NC(=O)c4ccc(O)c(CC=C(C)C)c4)c(=O)oc3c2C)OC1(C)C [NOVOBIOCIN],Activity,[23],38%
same,Activity,[24],10%
same,inhibition,[11],Dose-dependent effect
same,inhibition,[25],tde
same,fold change (FC),[26],1.5
same,IC50,[14],357 µM
same,inhibition,[27],Active
same,inhibition,[20],inactive
same,Activity,[28],15%
same,Activity,[29],57%
same,IC50,[21],350 µM
CO[C@@H]1[C@@H](OC(N)=O)[C@@H](O)[C@H](Oc2ccc3cc(NC(=O)c4ccc(O)c(CC=C(C)C)c4)c(=O)oc3c2C)OC1(C)C,Activity,[1],Dose-dependent effect
same,Activity,[2],tde
same,Activity,[3],22%
same,Activity,[4],48%
same,Activity,[5],9%
same,Activity,[6],15%
same,Activity,[7],10%
same,Activity,[8],17%
same,Activity,[9],62%
same,Activity,[10],43%
same,inhibition,[11],Dose-dependent effect
same,inhibition,[12],tde
same,fold change (FC),[13],< 2
same,IC50,[14],15 µM
same,inhibition,[15],Active
same,inhibition,[17],Active
same,inhibition,[18],50%
same,growth inhibition (GI),[19],Active
same,inhibition,[20],40%
same,IC50,[21],17 µM
same,EC50,[22],24 µM
COC1=C2C[C@@H](C)C[C@H](OC)[C@H](O)[C@@H](C)/C=C(\C)[C@H](OC(N)=O)[C@@H](OC)/C=C\C=C(/C)C(=O)NC(=CC1=O)C2=O [GELDANAMYCIN],Activity,[30],16%
same,Activity,[31],18%
same,Activity,[32],10%
same,inhibition,[11],Dose-dependent effect
same,inhibition,[33],tde
same,Activity,[34],65%
COc1ccc(C(=O)Nc2c(OC)c3ccc(O[C@@H]4OC(C)(C)[C@H](OC)[C@@H](O)[C@H]4O)c(C)c3oc2=O)cc1CC=C(C)C,IC50,[14],19 µM
same,inhibition,[18],50%
same,growth inhibition (GI),[19],Active
same,inhibition,[20],40%
same,IC50,[21],25 µM
same,EC50,[22],41 µM
